Assay results published in ChEMBL document CHEMBL4689842, “EUbOPEN Chemogenomics Library wave 1” (2021).
Several values for one entry are separate records, joined by “and”; a condition that tells them apart may be missing. Equal values may be shown once.

Key:
[1] = system: U2OS; experiment: Multiplex assay against U2OS; assay type: toxicity, cell-based; conditions: human
In short: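 Cells stained live at seeding with Hoechst33342, BioTracker Green Microtubule Cytoskeleton Dye, MitoTracker Red and Annexin V Alexa Fluor 680 were imaged on a CQ1 microscope at 37°C and 5% CO2 after compound addition. Their classification by CellPathfinder machine-learning gating ran from Hoechst high-intensity objects versus normal cells, to healthy, pyknosed or fragmented nuclei among normal cells, to mitotic or apoptotic among pyknosed cells. Tubulin, mitochondrial-mass and membrane-permeability phenotypes are per cents of healthy-nucleus cells.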

[2] = system: HEK-293T; experiment: Incucyte cell viability with HEK293T; assay type: toxicity, cell-based; conditions: human, 10 µM, compound concentration 10 uM; further: filed as whole numbers so only -1 and 0 and 1 occur
[3] = 12 h, 1 µM, compound concentration 1 uM, replicate 1
[4] = 12 h, 1 µM, compound concentration 1 uM, replicate 2
[5] = 12 h, 10 µM, compound concentration 10 uM, replicate 1
[6] = 12 h, 10 µM, compound concentration 10 uM, replicate 2
[7] = 24 h, 1 µM, compound concentration 1 uM, replicate 1
[8] = 24 h, 1 µM, compound concentration 1 uM, replicate 2
[9] = 24 h, 10 µM, compound concentration 10 uM, replicate 1
[10] = 24 h, 10 µM, compound concentration 10 uM, replicate 2
[11] = 0 h, replicate number 1, timepoint 0 hours
[12] = 6 h, replicate number 1, timepoint 6 hours
[13] = 18 h, replicate number 1, timepoint 18 hours
[14] = 24 h, replicate number 1, timepoint 24 hours
[15] = 48 h, 10 µM, compound concentration 10 uM, replicate 1
[16] = 48 h, 10 µM, compound concentration 10 uM, replicate 2

## Cc1c(Nc2ccc(S(=O)(=O)N3CCN(C)CC3)cc2F)nc2ccc(Nc3cnn(C4CC4)c3)cn2c1=O
[1]; [3]
  Population Apoptotic (%): 50%
  Population Fragmented Nuclei (%): 7%
  Population Healthy Nuclei (%): 81%
  Population Hoechst High Intensity Objects (%): 3%
  Population Membrane Permeable-Phenotype (%): 58%
  Population Mitochondria Different-Phenotype (%): 9%
  Population Mitotic Cells (%): 50%
  Population Normal (%): 96%
  Population Pyknosed Nuclei (%): 11%
  Population Tubulin-Different-Phenotype (%): 53%
  Total Cell Count: 194
[1]; [4]
  Population Apoptotic (%): 0%
  Population Fragmented Nuclei (%): 3%
  Population Healthy Nuclei (%): 93%
  Population Hoechst High Intensity Objects (%): 6%
  Population Membrane Permeable-Phenotype (%): 40%
  Population Mitochondria Different-Phenotype (%): 18%
  Population Mitotic Cells (%): 100%
  Population Normal (%): 93%
  Population Pyknosed Nuclei (%): 3%
  Population Tubulin-Different-Phenotype (%): 34%
  Total Cell Count: 124
[1]; [5]
  Population Apoptotic (%): 27%
  Population Fragmented Nuclei (%): 2%
  Population Healthy Nuclei (%): 91%
  Population Hoechst High Intensity Objects (%): 3%
  Population Membrane Permeable-Phenotype (%): 7%
  Population Mitochondria Different-Phenotype (%): 21%
  Population Mitotic Cells (%): 72%
  Population Normal (%): 96%
  Population Pyknosed Nuclei (%): 5%
  Total Cell Count: 459
[1]; [6]
  Population Apoptotic (%): 37%
  Population Fragmented Nuclei (%): 9%
  Population Healthy Nuclei (%): 82%
  Population Hoechst High Intensity Objects (%): 15%
  Population Membrane Permeable-Phenotype (%): 9%
  Population Mitochondria Different-Phenotype (%): 32%
  Population Mitotic Cells (%): 62%
  Population Normal (%): 84%
  Population Pyknosed Nuclei (%): 7%
  Population Tubulin-Different-Phenotype (%): 20%
  Total Cell Count: 603
[1]; [7]
  Population Apoptotic (%): 50%
  Population Fragmented Nuclei (%): 10%
  Population Healthy Nuclei (%): 80%
  Population Hoechst High Intensity Objects (%): 1%
  Population Membrane Permeable-Phenotype (%): 37%
  Population Mitochondria Different-Phenotype (%): 15%
  Population Mitotic Cells (%): 50%
  Population Normal (%): 98%
  Population Pyknosed Nuclei (%): 9%
  Population Tubulin-Different-Phenotype (%): 33%
  Total Cell Count: 275
[1]; [8]
  Population Apoptotic (%): 42%
  Population Fragmented Nuclei (%): 6%
  Population Healthy Nuclei (%): 87%
  Population Hoechst High Intensity Objects (%): 5%
  Population Membrane Permeable-Phenotype (%): 19%
  Population Mitochondria Different-Phenotype (%): 10%
  Population Mitotic Cells (%): 57%
  Population Normal (%): 94%
  Population Pyknosed Nuclei (%): 6%
  Population Tubulin-Different-Phenotype (%): 19%
  Total Cell Count: 152
[1]; [9]
  Population Apoptotic (%): 50%
  Population Fragmented Nuclei (%): 3%
  Population Healthy Nuclei (%): 91%
  Population Hoechst High Intensity Objects (%): 2%
  Population Membrane Permeable-Phenotype (%): 5%
  Population Mitochondria Different-Phenotype (%): 15%
  Population Mitotic Cells (%): 50%
  Population Normal (%): 97%
  Population Pyknosed Nuclei (%): 5%
  Population Tubulin-Different-Phenotype (%): 26%
  Total Cell Count: 480
[1]; [10]
  Population Apoptotic (%): 30%
  Population Fragmented Nuclei (%): 5%
  Population Healthy Nuclei (%): 85%
  Population Hoechst High Intensity Objects (%): 11%
  Population Membrane Permeable-Phenotype (%): 10%
  Population Mitochondria Different-Phenotype (%): 26%
  Population Mitotic Cells (%): 69%
  Population Normal (%): 88%
  Population Pyknosed Nuclei (%): 9%
  Population Tubulin-Different-Phenotype (%): 20%
  Total Cell Count: 644
[2]; [11]
  Growth Rate: 1
[2]; [12]
  Growth Rate: 0
[2]; 12 h, replicate number 1, timepoint 12 hours
  Growth Rate: 0
[2]; [13]
  Growth Rate: 0
[2]; [14]
  Growth Rate: 0

## Cc1c(Nc2ccc(S(=O)(=O)N3CCN(C)CC3)cc2F)nc2ccc(-c3cnn(C4CC4)c3)cn2c1=O
[1]; [3]
  Population Apoptotic (%): 12%
  Population Fragmented Nuclei (%): 4%
  Population Healthy Nuclei (%): 91%
  Population Hoechst High Intensity Objects (%): 2%
  Population Membrane Permeable-Phenotype (%): 5%
  Population Mitochondria Different-Phenotype (%): 15%
  Population Mitotic Cells (%): 87%
  Population Normal (%): 97%
  Population Pyknosed Nuclei (%): 4%
  Population Tubulin-Different-Phenotype (%): 18%
  Total Cell Count: 160
[1]; [4]
  Population Apoptotic (%): 0%
  Population Fragmented Nuclei (%): 5%
  Population Healthy Nuclei (%): 93%
  Population Hoechst High Intensity Objects (%): 8%
  Population Membrane Permeable-Phenotype (%): 10%
  Population Mitochondria Different-Phenotype (%): 17%
  Population Mitotic Cells (%): 100%
  Population Normal (%): 91%
  Population Pyknosed Nuclei (%): 1%
  Population Tubulin-Different-Phenotype (%): 15%
  Total Cell Count: 119
[1]; [5]
  Population Apoptotic (%): 29% and 44%
  Population Fragmented Nuclei (%): 21% and 30%
  Population Healthy Nuclei (%): 73% and 60%
  Population Hoechst High Intensity Objects (%): 34% and 46%
  Population Mitotic Cells (%): 70% and 55%
  Population Normal (%): 65% and 53%
  Population Pyknosed Nuclei (%): 5% and 8%
  Population Tubulin-Different-Phenotype (%): 12% and 27%
  Total Cell Count: 201 and 120
[1]; [6]
  Population Fragmented Nuclei (%): 56%
  Population Healthy Nuclei (%): 42% and 39%
  Population Hoechst High Intensity Objects (%): 41% and 58%
  Population Membrane Permeable-Phenotype (%): 17% and 8%
  Population Mitochondria Different-Phenotype (%): 11% and 23%
  Population Mitotic Cells (%): 80% and 35%
  Population Normal (%): 58% and 41%
  Population Pyknosed Nuclei (%): 1% and 3%
  Population Tubulin-Different-Phenotype (%): 11% and 8%
[1]; [7]
  Population Apoptotic (%): 0%
  Population Fragmented Nuclei (%): 1%
  Population Healthy Nuclei (%): 95%
  Population Hoechst High Intensity Objects (%): 1%
  Population Membrane Permeable-Phenotype (%): 7%
  Population Mitochondria Different-Phenotype (%): 7%
  Population Mitotic Cells (%): 100%
  Population Normal (%): 98%
  Population Pyknosed Nuclei (%): 2%
  Population Tubulin-Different-Phenotype (%): 17%
  Total Cell Count: 173
[1]; [8]
  Population Apoptotic (%): 11%
  Population Fragmented Nuclei (%): 4%
  Population Healthy Nuclei (%): 89%
  Population Hoechst High Intensity Objects (%): 3%
  Population Membrane Permeable-Phenotype (%): 8%
  Population Mitochondria Different-Phenotype (%): 29%
  Population Mitotic Cells (%): 88%
  Population Normal (%): 96%
  Population Pyknosed Nuclei (%): 6%
  Population Tubulin-Different-Phenotype (%): 20%
  Total Cell Count: 122
[1]; [9]
  Population Apoptotic (%): 29% and 32%
  Population Fragmented Nuclei (%): 15% and 33%
  Population Healthy Nuclei (%): 77% and 56%
  Population Hoechst High Intensity Objects (%): 27% and 49%
  Population Membrane Permeable-Phenotype (%): 14% and 7%
  Population Mitochondria Different-Phenotype (%): 8% and 22%
  Population Mitotic Cells (%): 70% and 67%
  Population Normal (%): 72% and 50%
  Population Pyknosed Nuclei (%): 6% and 10%
  Population Tubulin-Different-Phenotype (%): 7% and 16%
  Total Cell Count: 284 and 128
[1]; [10]
  Population Apoptotic (%): 22% and 60%
  Population Fragmented Nuclei (%): 56% and 58%
  Population Healthy Nuclei (%): 41% and 37%
  Population Hoechst High Intensity Objects (%): 40% and 58%
  Population Membrane Permeable-Phenotype (%): 16% and 13%
  Population Mitochondria Different-Phenotype (%): 9% and 23%
  Population Mitotic Cells (%): 77% and 40%
  Population Normal (%): 59% and 41%
  Population Pyknosed Nuclei (%): 2% and 3%
  Population Tubulin-Different-Phenotype (%): 8% and 13%
[1]; [15]
  Population Apoptotic (%): 43%
  Population Fragmented Nuclei (%): 23%
  Population Healthy Nuclei (%): 67%
  Population Hoechst High Intensity Objects (%): 39%
  Population Membrane Permeable-Phenotype (%): 4%
  Population Mitochondria Different-Phenotype (%): 8%
  Population Mitotic Cells (%): 56%
  Population Normal (%): 60%
  Population Pyknosed Nuclei (%): 8%
  Population Tubulin-Different-Phenotype (%): 18%
  Total Cell Count: 130
[1]; [16]
  Population Apoptotic (%): 71%
  Population Fragmented Nuclei (%): 57%
  Population Healthy Nuclei (%): 38%
  Population Hoechst High Intensity Objects (%): 53%
  Population Membrane Permeable-Phenotype (%): 11%
  Population Mitochondria Different-Phenotype (%): 17%
  Population Mitotic Cells (%): 28%
  Population Normal (%): 46%
  Population Pyknosed Nuclei (%): 3%
  Population Tubulin-Different-Phenotype (%): 8%
  Total Cell Count: 45
[2]; [11]
  Growth Rate: 1
[2]; [12]
  Growth Rate: 0
[2]; 12 h, replicate number 2, timepoint 12 hours
  Growth Rate: 1
[2]; [13]
  Growth Rate: 1
[2]; [14]
  Growth Rate: 1
